Measurements from ChEMBL document CHEMBL4004807 (J Med Chem, 2017).

Assays:
[1] = Drug level in bile-duct cannulated rat bile treated with 2-(((1r,4r)-4-(((4-chlorophenyl)(phenyl)carbamoyloxy)methyl)cyclohexyl)methoxy)acetic acid; format: ADME; conditions: in vivo
[2] = system: Plasma; test: Drug level in bile-duct cannulated rat plasma treated with 2-(((1r,4r)-4-(((4-chlorophenyl)(phenyl)carbamoyloxy)methyl)cyclohexyl)methoxy)acetic acid; format: ADME, cell-free
[3] = system: Plasma; test: Drug metabolism in po dosed rat plasma assessed as ralinepag formation; format: ADME, organism-based; conditions: in vivo
[4] = Drug degradation in simulated gastric fluid after 3 hrs
Procedure, shortened: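 Incubated in simulated gastric fluid at room temperature for 3 h; conversion to parent monitored.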

With `O=C(COC[C@H]1CC[C@H](COC(=O)N(c2ccccc2)c2ccc(Cl)cc2)CC1)NCCS(=O)(=O)O` as the compound, how does the Drug metabolism [1] read?
Its Drug metabolism is “Metabolite_Detected”.

And the Drug metabolism [2]?
Its Drug metabolism is “Metabolite_Detected”.

What about the Drug metabolism [3] of the same compound?
The Drug metabolism was “Metabolite_Detected”.

What about the Drug degradation [4] of the same compound?
The Drug degradation was “Metabolite_Notdetected”.
